In brackets after ≈: the same amount, converted by molar mass.
How the values were obtained:
Assay type in all cases: functional
[1] = test system: Streptococcus pneumoniae; test: Antibacterial activity against Streptococcus pneumoniae D001 harboring parC Ser79Phe and gyrA Gly85Lys mutant genes
[2] = test system: Streptococcus pneumoniae; test: Antibacterial activity against Streptococcus pneumoniae S003 harboring wild-type parC and gyrA Ser81Phe mutant genes
[3] = test system: Streptococcus pneumoniae; test: Antibacterial activity against Streptococcus pneumoniae W002 harboring wild-type parC and gyrA genes assessed as mutation prevention concentration after 48 hrs
Summary of the method: (§1)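 A 200 μl culture at 10 log10 CFU/ml was spread on Mueller-Hinton II agar with 5% sheep blood containing drug at a range of concentrations, then incubated at 37°C in 5% CO2. MPC was taken as the lowest concentration preventing colony formation after 48 h. Determinations were done in duplicate.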

[4] = test system: Streptococcus pneumoniae; test: Antibacterial activity against Streptococcus pneumoniae D001 harboring parC Ser79Phe and gyrA Gly85Lys mutant genes assessed as mutation prevention concentration after 48 hrs; summary of the method: as §1
[5] = test system: Streptococcus pneumoniae; test: Antibacterial activity against Streptococcus pneumoniae S004 harboring wild-type parC and gyrA Gly85Asn mutant genes assessed as mutation prevention concentration after 48 hrs; summary of the method: as §1
[6] = test system: Streptococcus pneumoniae; test: Antibacterial activity against Streptococcus pneumoniae D002 harboring parC Ser79Phe and gyrA Ser81Phe mutant genes assessed as mutation prevention concentration after 48 hrs; summary of the method: as §1
[7] = test system: Streptococcus pneumoniae; test: Antibacterial activity against Streptococcus pneumoniae S003 harboring wild-type parC and gyrA Ser81Phe mutant genes assessed as mutation prevention concentration after 48 hrs; summary of the method: as §1
[8] = test system: Streptococcus pneumoniae; test: Antibacterial activity against Streptococcus pneumoniae D002 harboring parC Ser79Phe and gyrA Ser81Phe mutant genes
[9] = test system: Streptococcus pneumoniae; test: Antibacterial activity against Streptococcus pneumoniae W002 harboring wild-type parC and gyrA genes
[10] = test system: Streptococcus pneumoniae; test: Antibacterial activity against Streptococcus pneumoniae W001 harboring wild-type parC and gyrA genes assessed as mutation prevention concentration after 48 hrs; summary of the method: as §1
[11] = test system: Streptococcus pneumoniae; test: Antibacterial activity against Streptococcus pneumoniae S004 harboring wild-type parC and gyrA Gly85Asn mutant genes
[12] = test system: Streptococcus pneumoniae; test: Antibacterial activity against Streptococcus pneumoniae W001 harboring wild-type parC and gyrA genes
[13] = test system: Streptococcus pneumoniae; test: Antibacterial activity against Streptococcus pneumoniae S001 harboring parC Asp83Asn mutant and wild-type gyrA genes assessed as mutation prevention concentration after 48 hrs; summary of the method: as §1
[14] = test system: Streptococcus pneumoniae; test: Antibacterial activity against Streptococcus pneumoniae S002 harboring parC Ser79Phe mutant and wild-type gyrA genes
[15] = test system: Streptococcus pneumoniae; test: Antibacterial activity against Streptococcus pneumoniae S002 harboring parC Ser79Phe mutant and wild-type gyrA genes assessed as mutation prevention concentration after 48 hrs; summary of the method: as §1
[16] = test system: Streptococcus pneumoniae; test: Antibacterial activity against Streptococcus pneumoniae S001 harboring parC Asp83Asn mutant and wild-type gyrA genes

Row | Structure (SMILES) | MIC [1] | MIC [2] | Activity [3] | Activity [4] | Activity [5] | Activity [6] | Activity [7] | MIC [8] | MIC [9] | Activity [10] | MIC [11] | MIC [12] | Activity [13] | MIC [14] | Activity [15] | MIC [16]
1 | COc1c(N2C[C@@H]3CCCN[C@@H]3C2)c(F)cc2c(=O)c(C(=O)O)cn(C3CC3)c12 [MOXIFLOXACIN] | 4 mg/L (≈ 9.96 µM) | 0.06 mg/L (≈ 0.149 µM) | 0.5 µg/mL | 16 µg/mL | 4 µg/mL | 16 µg/mL | 4 µg/mL | 4 mg/L (≈ 9.96 µM) | 0.06 mg/L (≈ 0.149 µM) | 0.5 µg/mL | 0.12 mg/L (≈ 0.299 µM) | 0.06 mg/L (≈ 0.149 µM) |  |  |  | 
2 | COc1c(N2CCNC(C)C2)c(F)cc2c(=O)c(C(=O)O)cn(C3CC3)c12 (stereo not drawn) [GATIFLOXACIN] | 4 mg/L (≈ 10.7 µM) | 0.12 mg/L (≈ 0.32 µM) | 0.5 µg/mL | 16 µg/mL | 8 µg/mL | 16 µg/mL | 8 µg/mL | 8 mg/L (≈ 21.3 µM) | 0.12 mg/L (≈ 0.32 µM) | 0.5 µg/mL | 0.25 mg/L (≈ 0.666 µM) | 0.12 mg/L (≈ 0.32 µM) | 4 µg/mL | 0.12 mg/L (≈ 0.32 µM) | 4 µg/mL | 0.25 mg/L (≈ 0.666 µM)
